# Experimental data reported in paper PMC6548570 (Bioorganic & medicinal chemistry, 2019).
# Columns and labels:
# sigma-2 = sigma-2 (Homo sapiens, UniProt Q5BJF2); test: Radioligand binding assay against sigma-2; settings: for pKi ± SEM Sigma-2: displacement of [3H]-DTG, <5 = not >50% inhibition at 10 μM single concentration
# Mouse liver microsomal = format: in vitro ADME; settings: 37 °C
# Outline: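 Mouse liver microsomes (0.4 mg/mL) with NADPH in 0.5 M phosphate buffer, test compound at 10 μM. T0 samples quenched at once with 2 volumes ice-cold acetonitrile; others shaken 60 min at 37 °C, then quenched likewise. Verapamil-HCl as control. After centrifugation, parent quantified by UPLC/MS (SRM). % remaining = (60 min/0 min concentration)×100; duplicate runs, mean reported.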
# sigma-1 = sigma-1 (Homo sapiens, UniProt Q99720); test: Radioligand binding assay against sigma-1
# sigma-1, sequence (Q99720 whole entry): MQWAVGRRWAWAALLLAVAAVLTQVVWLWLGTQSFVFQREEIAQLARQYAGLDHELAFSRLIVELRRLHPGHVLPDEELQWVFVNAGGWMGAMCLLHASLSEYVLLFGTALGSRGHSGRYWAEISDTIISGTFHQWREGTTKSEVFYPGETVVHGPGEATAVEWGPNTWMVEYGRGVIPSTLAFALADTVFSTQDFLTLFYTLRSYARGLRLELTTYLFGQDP
# sigma-2, sequence (Q5BJF2 whole entry): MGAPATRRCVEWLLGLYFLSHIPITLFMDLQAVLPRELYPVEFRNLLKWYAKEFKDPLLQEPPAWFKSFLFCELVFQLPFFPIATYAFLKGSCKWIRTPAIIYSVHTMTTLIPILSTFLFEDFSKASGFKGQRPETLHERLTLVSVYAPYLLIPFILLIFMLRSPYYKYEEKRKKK
activity against sigma-2 (in words) (sigma-2),pKi ± SEM Sigma-2 (sigma-2) [M],SMILES,further results
no activity,<5,"O=C(c1nn(-c2ccccc2)c2c1CC(NCc1ccc(F)cc1)CC2)N1CCCCC1 (stereo not shown) [7aa, (5-((4-Fluorobenzyl)amino)-1-phenyl-4,5,6,7-tetrahydro-1H-indazol-3-yl)(piperidin-1-yl)methanone]",
,,"O=C(c1nn(-c2ccccc2)c2c1CC(NCc1ccccc1)CC2)N1CCCCC1 (stereo not shown) [7ab, (5-(Benzylamino)-1-phenyl-4,5,6,7-tetrahydro-1H-indazol-3-yl)(piperidin-1-yl)methanone]",consumption by liver microsomes after 60 minutes (in words) (Mouse liver microsomal): nearly-completely consumed
,<5,"O=C(c1nn(-c2ccccc2)c2c1CC(NCCc1ccc(C(F)(F)F)cc1)CC2)N1CCCCC1 (stereo not shown) [7ac, (1-Phenyl-5-((4-(trifluoromethyl)phenethyl)amino)-4,5,6,7-tetrahydro-1H-indazol-3-yl)(piperidin-1-yl)methanone]",
,<5,"O=C(c1nn(-c2ccccc2)c2c1CC(NCCc1cccc(O)c1)CC2)N1CCCCC1 (stereo not shown) [7af, (5-((3-Hydroxyphenethyl)amino)-1-phenyl-4,5,6,7-tetrahydro-1H-indazol-3-yl)(piperidin-1-yl)methanone]",
,<5,"O=C(c1nn(Cc2ccccc2)c2c1CC(NCCc1ccncc1)CC2)N1CCCCC1 (stereo not shown) [7ag, (1-Benzyl-5-((2-(pyridin-4-yl)ethyl)amino)-4,5,6,7-tetrahydro-1H-indazol-3-yl)(piperidin-1-yl)methanone]",
,<5,"O=C(c1nn(Cc2ccccc2)c2c1CC(NCc1ccc(F)cc1)CC2)N1CCCCC1 (stereo not shown) [7ah, (1-Benzyl-5-((4-fluorobenzyl)amino)-4,5,6,7-tetrahydro-1H-indazol-3-yl)(piperidin-1-yl)methanone]",
,,"O=C(c1c2c(nn1-c1ccccc1)CCC(NCc1ccc(F)cc1)C2)N1CCCCC1 (stereo not shown) [7ba, (5-((4-Fluorobenzyl)amino)-2-phenyl-4,5,6,7-tetrahydro-2H-indazol-3-yl)(piperidin-1-yl)methanone]",fold more potent against sigma-2 compared to N-1 regioisomer 7aa (sigma-2; N-2 vs N-1 regioisomer): > 60 fold; consumption by liver microsomes after 60 minutes (in words) (Mouse liver microsomal): nearly-completely consumed; fold more potent against sigma-1 compared to N-1 regioisomer 7aa (sigma-1; N-2 vs N-1 regioisomer): over 5 fold
,<5,"O=C(c1c2c(nn1-c1ccccc1)CCC(NCCc1ccc(C(F)(F)F)cc1)C2)N1CCCCC1 (stereo not shown) [7bc, (2-Phenyl-5-((4-(trifluoromethyl)phenethyl)amino)-4,5,6,7-tetrahydro-2H-indazol-3-yl)(piperidin-1-yl)methanone]",
,,"O=C(c1c2c(nn1-c1ccc(F)cc1)CCC(NCc1ccc(F)cc1)C2)N1CCCCC1 (stereo not shown) [7bf, (5-((4-Fluorobenzyl)amino)-2-(4-fluorophenyl)-4,5,6,7-tetrahydro-2H-indazol-3-yl)(piperidin-1-yl)methanone]",selectivity for sigma-1 against sigma-2 (sigma-1; sigma-1 over sigma-2): over 500 fold
,<5,"NC(=O)c1ccc(-n2nc3c(c2C(=O)N2CCCCC2)CC(NCCc2ccccc2)CC3)cc1 (stereo not shown) [7bg, 4-(5-(Phenethylamino)-3-(piperidine-1-carbonyl)-4,5,6,7-tetrahydro-2H-indazol-2-yl)benzamide]",
completely lost,<5,"CCCn1nc(C(=O)N(C)C)c2c1CCC(OCc1ccc(F)cc1)C2 (stereo not shown) [compound 9, 5-((4-Fluorobenzyl)oxy)-N,N-dimethyl-1-propyl-4,5,6,7-tetrahydro-1H-indazole-3-carboxamide]",activity against sigma-1 (in words) (sigma-1): completely lost
completely lost,<5,"CCCn1nc(C(=O)N(C)C)c2c1CCC(SCc1ccc(F)cc1)C2 (stereo not shown) [compound 11, 5-((4-Fluorobenzyl)thio)-N,N-dimethyl-1-propyl-4,5,6,7-tetrahydro-1H-indazole-3-carboxamide]",activity against sigma-1 (in words) (sigma-1): completely lost
complete loss of activity,<5,"CCCn1nc(C(=O)N(C)C)c2c1CCC(NC(=O)c1ccc(F)cc1)C2 (stereo not shown) [compound 13, 5-(4-Fluorobenzamido)-N,N-dimethyl-1-propyl-4,5,6,7-tetrahydro-1H-indazole-3-carboxamide]",activity against sigma-1 (in words) (sigma-1): complete loss of activity
complete loss of activity,<5,"CCCn1nc(C(=O)N(C)C)c2c1CCC(NS(=O)(=O)c1ccc(F)cc1)C2 (stereo not shown) [compound 14, 5-((4-Fluorophenyl)sulfonamido)-N,N-dimethyl-1-propyl-4,5,6,7-tetrahydro-1H-indazole-3-carboxamide]",activity against sigma-1 (in words) (sigma-1): complete loss of activity
